According to ChEMBL document CHEMBL1122001, “Darmstoff analogues. 2. Ring and side-chain effects on smooth-muscle contraction” (1982):
Calls of active or inactive are those of the source. No cut-off for these calls is given here.

Key:
Type in all cases: functional
Cavia porcellus [1] = species on record: Cavia porcellus; experiment: Compound was tested for its ability to cause contraction of guinea pig ileum; Active
Cavia porcellus [2] = species on record: Cavia porcellus; experiment: Potency for guinea pig ileum contraction relative to acetylcholine
Outline: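 Ileal strip held in an oxygenated (95% O2/5% CO2) buffer bath under 1-g tension, with contraction magnitude recorded on a dynograph. An acetylcholine control response curve was run first, then a test compound curve after tissue recovery. The value is the ratio of the doses giving 50% of maximal response.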

Cavia porcellus [3] = species on record: Cavia porcellus; experiment: Concentration required for half-maximal contraction of guinea pig ileum
Cavia porcellus [4] = species on record: Cavia porcellus; experiment: Compound was tested for its ability to cause contraction of guinea pig ileum; Inactive

Structure (SMILES) | Activity (Cavia porcellus [4]) | other results
CCCCCCCC/C=C/CCCCCCCC1COC(COP(=O)([O-])O)CO1.[Na+] (stereo not drawn) |  | Activity (Cavia porcellus [1]): Active; Potency (Cavia porcellus [2]): 0.05%; Concentration (Cavia porcellus [3]): 16 µM
CCCCCCCCCCCCCCCC1CCC(COP(=O)(O)O)O1 (stereo not drawn) | inactive | 
CCCCCCCCCCCCCCCC1OCC(COP(=O)(O)O)O1 (stereo not drawn) | inactive | 
CCCCCCCC/C=C/CCCCCCCC1OCC(COP(=O)([O-])O)O1.[Na+] (cis isomer) |  | Activity (Cavia porcellus [1]): Active; Potency (Cavia porcellus [2]): 0.4%
CCCCCCCCCCCCCCCC1CCC(COP(=O)(O)O)C1 (stereo not drawn) | inactive | 
CCCCCCCC/C=C/CCCCCCCC1OC(COP(=O)(O)O)CS1 (cis isomer) | inactive | 
CCCCCCCC/C=C/CCCCCCCC1CCC(COP(=O)(O)O)C1 (cis isomer) | inactive | 
CCCCCCCC/C=C/CCCCCCCC1CCC(COP(=O)(O)O)O1 (stereo not drawn) | inactive | 
CCCCCCCCCCCCCCCC1COC(COP(=O)(O)O)CO1 (stereo not drawn) | inactive | 
CCCCCCCCCCCCCCCC1OC(COP(=O)(O)O)CS1 (stereo not drawn) | inactive | 
